Experimental findings from ChEMBL document CHEMBL1133748, “Synthesis and cytotoxic and antitumor activity of benzo[b]pyrano[3, 2-h]acridin-7-one analogues of acronycine” (J Med Chem, 2000) are described below.

The test system of assay [1] is L1210. In words: In vitro inhibition of L1210 cell proliferation. The format is functional, cell-based. To be noted: Mus musculus. Put shortly:
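L1210 murine leukemia cells grown in RPMI 1640 with 10% fetal calf serum, 2 mM glutamine, penicillin/streptomycin, 10 mM HEPES pH 7.4. Exposed 48 h to nine serial drug dilutions in triplicate. Microculture tetrazolium assay read-out. IC50 = concentration halving optical density versus untreated controls; mean of at least 2 separate experiments.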

The subject of assay [2] is Mus musculus. As to the kind of experiment: Optimal therapeutic effect without toxicity in mice inoculated ip with C38 cells on day 0 with 3.12 mg/kg iv of compound measured on day 31. It is filed as functional, MC-38.
Assay [3] concerns Mus musculus. As to the kind of experiment: Optimal therapeutic effect without toxicity in mice inoculated ip with P388 cells on day 0 with 12.5 mg/kg iv of compound on day 1. The format is functional.
For assay [4], the system named is Mus musculus. In words: Optimal therapeutic effect without toxicity in mice inoculated ip with P388 cells on day 0 with 12.5 mg/kg ip of compound on day 1. It is filed as functional. As to conditions: route intraperitoneal.
Assay [5] has as its system Mus musculus. In words: Optimal therapeutic effect without toxicity in mice inoculated ip with C38 cells on day 0 with 6.25 mg/kg iv of compound measured on day 31. It is filed as functional, MC-38.
Assay [6] deals with Mus musculus. As to the kind of experiment: Optimal therapeutic effect without toxicity in mice inoculated ip with P388 cells on day 0 with 12.5 mg/kg iv of compound on day 1.
For assay [7], the system named is Mus musculus. As to the kind of experiment: Optimal therapeutic effect without toxicity in mice inoculated ip with P388 cells on day 0 with 200 mg/kg ip of compound on day 1. To be noted: route intraperitoneal. It is filed as functional.

The structures appear in SMILES notation. pIC50: −log10 of the molar value. “And” between values parts separate entries of the source, which are not always exact repeats. Equal entries are not always repeated.

`COc1cc2c(c3c1c(=O)c1cc4ccccc4cc1n3C)[C@@H](OC(=O)CC(C)C)[C@@H](OC(=O)CC(C)C)C(C)(C)O2` gave a pIC50 in assay [1] of 6.30.

As for `COc1cc2c(c3c1c(=O)c1cc4ccccc4cc1n3C)[C@@H](OC(C)=O)[C@@H](OC(=O)CC(C)C)C(C)(C)O2`, in assay [1], the pIC50 was 6.30.

On to `C=C1Oc2cc(OC)c3c(=O)c4cc5ccccc5cc4n(C)c3c2C1(C)C`, for which the negative-log IC50 (pIC50) in assay [1] is 4.85.

`CCC(=O)O[C@@H]1c2c(cc(OC)c3c(=O)c4cc5ccccc5cc4n(C)c23)OC(C)(C)[C@@H]1OC(=O)CC`: the pIC50 in assay [1] is 6.05.

Turning to `COc1cc2c(c3c1c(=O)c1cc4ccccc4cc1n3C)[C@@H](O)[C@@H](OC(=O)c1ccccc1)C(C)(C)O2`, in assay [1], the negative logarithm of the IC50 (pIC50) is 5.77. Compared with the last molecule, the pIC50 is 0.28 log units lower.

The molecule `Oc1cc(O)c2c(O)c3cc4ccccc4cc3nc2c1` showed a pIC50 in assay [1] of 5.22.

In turn, `C=C1Oc2cc(O)c3c(O)c4cc5ccccc5cc4nc3c2C1(C)C` showed a pIC50 in assay [1] of 5.49.

As to `CC1(C)C=Cc2c(cc(O)c3c(O)c4cc5ccccc5cc4nc23)O1`, the pIC50 in assay [1] is 4.99. This pIC50 lies 0.50 log units lower than the previous one.

Take `COc1c2c(cc3c1c(=O)c1cc4ccccc4cc1n3C)OC(C)(C)C=C2`: the negative logarithm of the IC50 (pIC50) in assay [1] is 5.31.

With `Cn1c2cc3ccccc3cc2c(=O)c2c(O)cc3c(c21)C=CC(C)(C)O3`, the pIC50 in assay [1] is 4.75.

`C=C1Oc2cc3c(c(OC)c2C1(C)C)c(=O)c1cc2ccccc2cc1n3C` showed a negative logarithm of the IC50 (pIC50) in assay [1] of 5.07. This pIC50 lies 0.32 log units higher than the previous one.

The molecule `C=C1Oc2cc(O)c3c(=O)c4cc5ccccc5cc4n(C)c3c2C1(C)C` gave a pIC50 in assay [1] of 5.05.

Turning to `COc1cc2c(c3c1c(=O)c1cc4ccccc4cc1n3C)[C@H]1OC(=O)OC1C(C)(C)O2` (stereo partly drawn), the “T/C (tumor vol)” value in assay [2] is listed as 18%. The “T/C (survival)” value in assay [3] is listed as 157%; in assay [4] it was 327%. In assay [1], this molecule had a pIC50 of 7.70.

In the case of `COc1cc2c(c3c1c(=O)c1cc4ccccc4cc1n3C)[C@@H](O)[C@@H](OC(=O)CC(C)C)C(C)(C)O2`, the pIC50 in assay [1] was 5.72.

On to `COc1cc2c(c3c1c(=O)c1cc4ccccc4cc1n3C)[C@@H](OC(C)=O)[C@@H](OC(C)=O)C(C)(C)O2`, for which the “T/C (tumor vol)” value in assay [5] stood at 4%. Also, in assay [1], the negative-log IC50 (pIC50) was 6.22. Further, in assay [4] (12.5 mg/kg), the “T/C (survival)” value was 213% and 178%.

On to `COc1cc2c(c3c1c(=O)c1cc4ccccc4cc1n3C)[C@@H](OC(C)=O)[C@@H](OC(=O)c1ccccc1)C(C)(C)O2`, for which the negative-log IC50 (pIC50) in assay [1] is 6.70.

In turn, `COc1cc2c(c3c1c(=O)c1cc4ccccc4cc1n3C)[C@@H](O)[C@@H](O)C(C)(C)O2` gave a pIC50 in assay [1] of 4.39.

Consider `COc1cc2c(c3c1c(=O)c1ccccc1n3C)[C@@H](OC(C)=O)[C@@H](OC(C)=O)C(C)(C)O2` (racemic), for which the negative-log IC50 (pIC50) in assay [1] is 5.47. Further, the “T/C (survival)” value in assay [4] worked out at 224%; in assay [6] it was 202%.

On to `COc1cc2c(c3c1c(=O)c1ccccc1n3C)C=CC(C)(C)O2` [ACRONINE], for which the “T/C (survival)” value in assay [7] is recorded as 125%. In addition, in assay [1], the pIC50 is 4.70.

Regarding `COc1cc2c(c3c1c(=O)c1cc4ccccc4cc1n3C)C=CC(C)(C)O2` [BENZO[B]ACRONYCINE], the pIC50 in assay [1] was 5.72.
